Source: PubChem (several laboratories)
Only some compounds are listed: those with a hit (about 2.3% of all), similar ones and a draw of the others.
CSN inh = blocks human CSN-mediated cullin deneddylation | Purified CSN, SCF-Nedd8-OG deneddylation, fluorescence polarization | inhibition, % at 12.5 µM | 360,000 compounds, 0.38% hits | Q92905 | AID 651999;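 active = pattern-corrected inhibition above about 35%, with an unprinted fluorescence ratio check between 0.5 and 1.5, limit read from the data, passing the limit was not always enough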;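 also: 0% = enzyme with substrate and 100% = substrate without enzyme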
Target sequence (Q92905 whole entry, looked up, one chain of several): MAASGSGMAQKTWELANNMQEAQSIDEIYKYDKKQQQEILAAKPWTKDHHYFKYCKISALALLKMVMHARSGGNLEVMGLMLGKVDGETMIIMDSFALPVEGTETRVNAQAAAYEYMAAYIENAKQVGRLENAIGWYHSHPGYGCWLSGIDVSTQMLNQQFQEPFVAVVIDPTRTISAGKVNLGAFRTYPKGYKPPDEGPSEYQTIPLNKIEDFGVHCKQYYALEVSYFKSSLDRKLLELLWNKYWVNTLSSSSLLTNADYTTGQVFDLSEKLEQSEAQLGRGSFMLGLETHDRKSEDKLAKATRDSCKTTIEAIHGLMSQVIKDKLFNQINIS
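Assay system: purified human Csn5 enzyme expressed in HEK293T cells; measure: % inhibition; also added: SCFSkp2-Nedd8OG substrate at 10 nM final; technique: fluorescence polarization; times: reaction 90 min, room temperature; medium: Tris buffer pH 7.5, NaCl, DTT, Tween-20, trehalose, ovalbumin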
TPT1 inh = C. albicans TPT1 enzyme inhibition; 300,000 compounds, 0.81% hits; AID 1962; inhibition, % at 5 µM; recombinant caTPT1, FP RNA substrate dephosphorylation;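 active = inhibition above the mean of all tested compounds plus 3 SD, set per screening campaign, cut at about 24% in these data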;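 also: plate controls were DMSO alone for no effect and ferristatin control at 100 nM for full effect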
Myeloid diff 2 = compounds promoting myeloid differentiation; ER-HoxA9 myeloid progenitors, lysozyme-GFP differentiation, flow cytometry; calls only at 10 µM; AID 624256; 360,000 compounds, 1% hits;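 active = normalized GFP-positive differentiation at or above the plate's own cutoff, the solvent-only control mean plus 3 SD; inconclusive = no clear call, values can overlap the other calls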;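 also: cells exposed to compound for four days before flow analysis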
HNF4A DNA FP = change in binding of human HNF4 alpha to DNA. P41235. HNF4a-FITC DNA binding, fluorescence polarization, 1 h. activity change, % at 10 µM. 360,000 compounds, 0.3% hits. AID 1224865; in the data active = activity change above about 30%, passing the limit was not always enough
Rpn11 inh = blocks the human proteasome subunit Rpn11. O00487. human 26S proteasome, Ub4-pepOG fluorescence polarization; 20S core pre-blocked with epoxomicin. inhibition, % at 20 µM. 360,000 compounds, 0.59% hits. AID 588493;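 active = inhibition at 20 µM, scaled to each plate's controls, above about 33%, limit read from the data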
caTPT1 confirm = TPT1 (C. albicans) inhibition, confirmation | 2,400 compounds, 74% hits | inhibition, % at 5 µM | shares compounds with TPT1 inh | recombinant caTPT1, fluorescence polarization, RNase T1 coupled;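 active = inhibition above the primary screen limit, the mean inhibition of all tested compounds plus 3 SD, cut at about 25% in these data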
RNase T1 inh = RNase T1 inhibition in TPT1 counter-screen; shares compounds with TPT1 inh; RNase T1 cleavage, fluorescence polarization, 1536-well; inhibition, % at 5 µM; 2,400 compounds, 83% hits;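 active = inhibition above the solvent-only control well mean plus 3 SD, limit set per screening run, cut at about 23% in these data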;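 also: plate controls were DMSO wells with enzyme for no effect and wells without RNase T1 for full effect; inhibitors block cleavage so intact labeled substrate keeps polarization high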
Target sequence (P00651 whole entry, looked up): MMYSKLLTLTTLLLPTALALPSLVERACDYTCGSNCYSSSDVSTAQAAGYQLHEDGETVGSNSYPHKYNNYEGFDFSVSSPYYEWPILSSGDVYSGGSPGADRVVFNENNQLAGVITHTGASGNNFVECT
An asterisk follows results filed as active; i = inactive; ? = inconclusive; . = no result given; + = active, no number.

SMILES	CSN inh	TPT1 inh	Myeloid diff 2	HNF4A DNA FP	Rpn11 inh	caTPT1 confirm	RNase T1 inh
COc1cccc(C(c2nnnn2C(C)(C)C)N2CCC3(CC2)C(=O)NCN3c2ccccc2)c1OC (configuration not stated)	1	.	i	1	4	.	.
O=c1[nH]c2ccccc2n1C1CCN(C(c2cc3ccccc3o2)c2nnnn2-c2ccc3c(c2)OCCO3)CC1 (configuration not stated)	-4	.	i	-1	12	.	.
COc1ccc(C2SCC(=O)Nc3c2c(C)nn3C2CCOC(C)(C)C2)cc1OC (configuration not stated)	-1	27*	i	1	-2	18	25*
Cc1ccc(N2C(=O)/C(=C/c3ccc(CN(CCC#N)S(C)(=O)=O)o3)C(=O)NC2=S)cc1C	.	46*	.	.	.	48*	57*
CN(C)c1ccc(/C=C2/C(=O)NC(=O)N(CCc3ccc(F)cc3)C2=O)cc1	9	21	i	0	-2	.	.
O=C1NCN(c2ccccc2)C12CCN(C(c1ccnc3ccccc13)c1nnnn1C1CCCCC1)CC2 (configuration not stated)	1	.	i	2	8	.	.
Oc1ccc(O)c2c1C1(Cl)C(Cl)=C(Cl)C2(Cl)C1(Cl)Cl	4	.	i	-2	3	.	.
CCCCC(=O)N/N=C/c1c(O)n(CCc2ccccc2)c(=O)[nH]c1=O	2	3	i	2	1	.	.
O=C1NC(=O)N(Cc2ccc(F)cc2)C(=O)/C1=C\c1ccoc1	149	163*	i	60*	.	67*	81*
Cc1ccc(/C=C2/C(=O)NC(=O)N(Cc3ccc(F)cc3)C2=O)o1	.	35*	.	.	.	18	26*
CC(C)(C)n1nnnc1C(c1ccccc1)N1CCC2(CC1)C(=O)NCN2c1ccccc1 (configuration not stated)	0	.	i	-2	-1	.	.
CC(C)OC(=O)c1c(N)n(Cc2ccco2)c2nc3ccccc3nc12	4	-3	i	-4	1	.	.
CN1CCN(C(=O)COc2ccc(S(=O)(=O)Nc3ccc(F)cc3)cc2)CC1	2	-2	i	43*	-13	.	.
O=C(O)Cn1cc(/C=C2\C(=O)NC(=O)N(c3ccc(Cl)cc3)C2=O)c2ccccc21	-4	40*	i	-3	10	42*	53*
CC1([N+](=O)[O-])COP(=O)(Nc2cccc(Br)c2)OC1 (configuration not stated)	4	.	+	3	1	.	.
CN1/C(=C\C=C2C(=O)NC(=O)NC2=O)C(C)(C)c2ccccc21	155	+	+	220	.	184*	168*
CCCCCCCCn1sccc1=O	2	.	+	-3	0	.	.
O=C1NC(=O)C(=Cc2ccc(-c3ccc(F)cc3O)o2)C(=O)N1	-2	25*	i	-1	6	42*	63*
O=C1NCN(c2ccccc2)C12CCN(C(c1ccnc3ccccc13)c1nnnn1C1CCCC1)CC2 (configuration not stated)	5	.	i	5	8	.	.
Cc1ccc(/C=C2\C(=O)NC(=O)N(CCc3ccc(F)cc3)C2=O)o1	5	20	i	0	15	.	.
C=Cc1cc(OC)c2c(c1)c(=O)oc1c2cc(OC)c2c(O)ccc(C3OC(C)C(O)C(C)(O)C3O)c21 (configuration not stated)	70	.	?	-62	-10	.	.
COC(=O)C1=C(C(=O)OC)SC2(S1)C(C(=O)OC)=C(C(=O)OC)Sc1c2ssc1=O	13	.	?	18	63*	.	.
CCCCn1c(O)c(/C=N/N2CCOCC2)c(=O)[nH]c1=S	2	-1	i	4	-5	.	.
CCOc1cc(/C=C2\C(=O)NC(=O)N(CCc3ccc(F)cc3)C2=O)ccc1O	12	30*	i	7	5	39*	20
CCOC(=O)c1c(/N=C/c2c(O)n(-c3ccccc3F)c(=S)[nH]c2=O)sc2c1CCCC2	23	38*	i	-5	.	86*	96*
SMILES	CSN inh	TPT1 inh	Myeloid diff 2	HNF4A DNA FP	Rpn11 inh	caTPT1 confirm	RNase T1 inh
CCCCCN1C(=O)c2cc(OC)ccc2[C@@]2(C(=O)OCC)Cc3cc(OC)ccc3[C@@H]12	-3	.	i	2	.	.	.
CN(C)c1ccc(/C=C2\C(=O)NC(=O)N(Cc3ccc(F)cc3)C2=O)cc1	7	29*	i	2	21	48*	68*
COC1C(O)C(C)OC(OC2C(Oc3cccc4c(O)c5c(=O)oc6ccc(C)c7c(=O)oc(c34)c5c67)OC(C)C(O)C2O)C1O (configuration not stated)	0	.	+	5	3	.	.
NC(N)=N/N=C/c1ccc(N2CCOCC2)cc1	2	-2	+	-3	-6	.	.
COc1ccc(-c2ccc3c(c2)CN(C(=O)C(C)(C)C)Cc2cnnn2-3)cc1	4	.	i	4	2	.	.
CN1C(=O)/C(=C/c2ccc(Cl)s2)C(=O)NC1=S	10	8	+	3	29	.	.
CCOC(=O)c1c(/N=C/c2c(O)n(-c3ccc(F)cc3)c(=S)[nH]c2=O)sc2c1CCCC2	7	4	i	16	20	.	.
CC(C)(OOC1(c2ccccc2)NC(=O)c2ccccc21)c1ccccc1 (configuration not stated)	-2	.	i	3	.	.	.
COC(=O)C1=C(c2cccc(OCc3ccccc3)c2)C[C@@H]2CC[C@H]1N2C(=O)NCc1ccc(OC)cc1	9	.	+	-3	5	.	.
O=C1NC(=O)C(CCc2ccncc2)(Cc2cccc(Cl)c2Cl)C(=O)N1c1ccc(Br)cc1 (configuration not stated)	2	-4	+	0	1	.	.
CCCCCn1c(=O)c(C(=O)Nc2cc(C)ccn2)c(O)c2ccccc21	2	-1	+	0	-8	.	.
C=CCn1c(O)c(C=Nc2c(C)n(C)n(-c3ccccc3)c2=O)c(=O)[nH]c1=O	5	38*	i	5	20	18	24*
CO[C@H]1C=CCCC=CC(=O)O[C@H]([C@H](C)C(=O)CCCC2CC(=O)NC(=O)C2)C(C)=C[C@@H](C)[C@@H]1O	-4	.	i	-2	.	.	.
COc1ccc(/C=C2\C(=O)NC(=S)N(C)C2=O)cc1C	22	1	i	-70	107*	.	.
C=CCn1cc(C=C2C(=O)NC(=O)NC2=O)c2ccccc21	6	25*	+	1	10	40*	52*
CC(C)C[C@H]1COc2cc(N3CCN(C)CC3)ccc2S(=O)(=O)N1	3	.	i	3	.	.	.
CCc1ccc(N2C(=O)NC(=O)C(CCc3ccncc3)(CCc3ccncc3)C2=O)cc1	-11	1	i	1	0	.	.
